ChEMBL document CHEMBL4706624, “Synthesis and evaluation of new quinazoline-benzimidazole hybrids as potent anti-microbial agents against multidrug resistant Staphylococcus aureus and Mycobacterium tuberculosis” (Eur J Med Chem, 2021)
≈ marks a conversion by molar mass, not a printed value.

What was measured:
Staphylococcus aureus [1] = test: Antibacterial activity against vancomycin-resistant Staphylococcus aureus VRS12 measured after 16 to 18 hrs; assay type: functional; conditions: time 16-18 hrs
Procedure, shortened: (§1)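 Broth microdilution MIC. Strains grown on MHA; a single colony was grown overnight in CA-MHB at 37 °C with shaking for 18–24 h. Cultures were diluted by OD600 to ~10⁶ cfu/mL and exposed to compound at […]. Plates were incubated at 37 °C for 16-18 h. MIC = lowest concentration with no visible growth. Levofloxacin was the reference. Three independent runs, each in duplicate.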

Staphylococcus aureus [2] = test: Antibacterial activity against vancomycin-resistant Staphylococcus aureus VRS4 measured after 16 to 18 hrs; assay type: functional; conditions: time 16-18 hrs; procedure, shortened: as §1
Staphylococcus aureus [3] = test: Antibacterial activity against vancomycin-resistant Staphylococcus aureus VRS1 measured after 16 to 18 hrs; assay type: functional; conditions: time 16-18 hrs; procedure, shortened: as §1
Acinetobacter baumannii = test: Antibacterial activity against Acinetobacter baumannii BAA1605 measured after 16 to 18 hrs; assay type: functional; conditions: time 16-18 hrs; procedure, shortened: as §1
Mycobacteroides chelonae = test: Antimycobacterial activity against Mycobacterium chelonae ATCC 35752 by broth microdilution method; assay type: functional
Procedure, shortened: (§2)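 Broth microdilution MIC in Middlebrook 7H9 with 10% ADC-Tween-80 (BSA, dextrose, 0.2% glycerol, 0.05% Tween-80). Inoculum ~10⁶ cfu/mL set by OD600. Compounds were twofold serially diluted, 0.0064–0.00005 g/100 mL (DMSO stocks). Presto blue resazurin dye was used as read-out. MIC = lowest concentration inhibiting visible growth. Triplicate runs, each in duplicate.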

Pseudomonas aeruginosa = test: Antibacterial activity against Pseudomonas aeruginosa ATCC 27853 measured after 16 to 18 hrs; assay type: functional; conditions: time 16-18 hrs; procedure, shortened: as §1
Staphylococcus aureus [4] = test: Antibacterial activity against Staphylococcus aureus ATCC 29213 measured after 16 to 18 hrs; assay type: functional; conditions: time 16-18 hrs; procedure, shortened: as §1
[5] = system: Mycobacterium tuberculosis; test: Antitubercular activity against Mycobacterium tuberculosis H37Rv ATCC 27294 measured after 7 days by broth microdilution method; assay type: functional; conditions: H37Rv ATCC 27294, 168 h, time 7 day
Procedure, shortened: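 H37Rv in Middlebrook 7H9 with 10% ADC, 0.2% glycerol, 0.05% Tween-80. Inoculum ~10⁶ cfu/mL set by OD600. Twofold serial dilutions, 0.0064–0.00005 g/100 mL. Incubated at 37 °C for 7 days, then Presto blue resazurin read-out. MIC = lowest concentration inhibiting visible growth. Triplicate runs, each in duplicate.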

[6] = system: Mycobacteroides abscessus; test: Antimycobacterial activity against Mycobacterium abscessus ATCC 19977 by broth microdilution method; assay type: functional; procedure, shortened: as §2
[7] = system: Mycolicibacterium fortuitum; test: Antimycobacterial activity against Mycobacterium fortuitum ATCC 6841 by broth microdilution method; assay type: functional; procedure, shortened: as §2
Escherichia coli = test: Antibacterial activity against Escherichia coli ATCC 25922 measured after 16 to 18 hrs; assay type: functional; conditions: time 16-18 hrs; procedure, shortened: as §1
Klebsiella pneumoniae = test: Antibacterial activity against Klebsiella pneumoniae BAA-1705 measured after 16 to 18 hrs; assay type: functional; conditions: ATCC BAA-1705, time 16-18 hrs; procedure, shortened: as §1
Staphylococcus aureus [8] = test: Antibacterial activity against methicillin-resistant Staphylococcus aureus NR10192 measured after 16 to 18 hrs; assay type: functional; conditions: time 16-18 hrs; procedure, shortened: as §1
Staphylococcus aureus [9] = test: Antibacterial activity against methicillin-resistant Staphylococcus aureus NR10129 measured after 16 to 18 hrs; assay type: functional; conditions: time 16-18 hrs; procedure, shortened: as §1
Staphylococcus aureus [10] = test: Antibacterial activity against methicillin-resistant Staphylococcus aureus NR10194 measured after 16 to 18 hrs; assay type: functional; conditions: time 16-18 hrs; procedure, shortened: as §1
Staphylococcus aureus [11] = test: Antibacterial activity against methicillin-resistant Staphylococcus aureus NR10186 measured after 16 to 18 hrs; assay type: functional; conditions: time 16-18 hrs; procedure, shortened: as §1
Staphylococcus aureus [12] = test: Antibacterial activity against methicillin-sensitive Staphylococcus aureus ATCC 29213 measured after 16 to 18 hrs; assay type: functional; conditions: time 16-18 hrs; procedure, shortened: as §1
Staphylococcus aureus [13] = test: Antibacterial activity against methicillin-resistant Staphylococcus aureus NR100 measured after 16 to 18 hrs; assay type: functional; conditions: time 16-18 hrs; procedure, shortened: as §1
Staphylococcus aureus [14] = test: Antibacterial activity against methicillin-resistant Staphylococcus aureus NR10191 measured after 16 to 18 hrs; assay type: functional; conditions: time 16-18 hrs; procedure, shortened: as §1
Staphylococcus aureus [15] = test: Antibacterial activity against methicillin-resistant Staphylococcus aureus NR10193 measured after 16 to 18 hrs; assay type: functional; conditions: time 16-18 hrs; procedure, shortened: as §1
Staphylococcus aureus [16] = test: Antibacterial activity against methicillin-resistant Staphylococcus aureus NR10198 measured after 16 to 18 hrs; assay type: functional; conditions: time 16-18 hrs; procedure, shortened: as §1
Staphylococcus aureus [17] = test: Antibacterial activity against methicillin-resistant Staphylococcus aureus NR119 measured after 16 to 18 hrs; assay type: functional; conditions: time 16-18 hrs; procedure, shortened: as §1
[18] = Cytotoxicity against African green monkey Vero cells assessed as reduction in cell viability measured after 72 hrs by MTT assay; assay type: cell-based; conditions: chlorocebus sabaeus
Procedure, shortened: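 Vero cells (ATCC CCL-81), ~10³ cells/well, held 24 h at 37 °C in 5% CO₂. Compound at 100–5 mg/L for 72 h. MTT was added for 4 h, formazan dissolved in DMSO, OD read at 540 nm. CC50 = concentration giving 50% viability reduction. Doxorubicin was the positive control. Triplicate.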

[19] = Selectivity index, ratio of CC50 for cytotoxicity against African green monkey Vero cells to MIC for antibacterial activity against Staphylococcus aureus ATCC 29213; assay type: toxicity, cell-based; conditions: read-out: Selectivity Index
Procedure, shortened: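 SI = Vero CC50 (MTT, 72 h) divided by MIC against S. aureus ATCC 29213 (CA-MHB broth microdilution, 16-18 h, 37 °C).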

| SMILES | MIC (Staphylococcus aureus [1]) | MIC (Staphylococcus aureus [2]) | MIC (Staphylococcus aureus [3]) | MIC (Acinetobacter baumannii) | MIC (Mycobacteroides chelonae) | MIC (Pseudomonas aeruginosa) | MIC (Staphylococcus aureus [4]) | MIC [5] | MIC [6] | MIC [7] | MIC (Escherichia coli) | MIC (Klebsiella pneumoniae) | other results |
| --- | --- | --- | --- | --- | --- | --- | --- | --- | --- | --- | --- | --- | --- |
| CN[C@H](CC(C)C)C(=O)N[C@H]1C(=O)N[C@@H](CC(N)=O)C(=O)N[C@H]2C(=O)N[C@H]3C(=O)N[C@H](C(=O)N[C@H](C(=O)O)c4cc(O)cc(O)c4-c4cc3ccc4O)[C@H](O)c3ccc(c(Cl)c3)Oc3cc2cc(c3O[C@@H]2O[C@H](CO)[C@@H](O)[C@H](O)[C@H]2O[C@H]2C[C@](C)(N)[C@H](O)[C@H](C)O2)Oc2ccc(cc2Cl)[C@H]1O [VANCOMYCIN] | > 64 µg/mL | > 64 µg/mL | > 64 µg/mL | – | – | – | – | – | – | – | – | – | – |
| O=C(Nc1ccc2nc(-c3ccc(Br)cc3F)[nH]c2c1)c1ccc(Nc2nc(-c3ccccc3)nc3ccccc23)cc1 | – | – | – | > 64 µg/mL | > 64 µg/mL | > 64 µg/mL | 64 µg/mL (≈ 102 µM) | > 64 µg/mL | > 64 µg/mL | > 64 µg/mL | > 64 µg/mL | > 64 µg/mL | – |
| C[C@H]1COc2c(N3CCN(C)CC3)c(F)cc3c(=O)c(C(=O)O)cn1c23.C[C@H]1COc2c(N3CCN(C)CC3)c(F)cc3c(=O)c(C(=O)O)cn1c23.O [LEVOFLOXACIN] | 32 µg/mL | > 64 µg/mL | 32 µg/mL | – | 0.03 µg/mL | 0.5 µg/mL | 0.015 µg/mL | – | 1 µg/mL | 0.03 µg/mL | 0.125 µg/mL | 64 µg/mL | MIC (Staphylococcus aureus [8]): 16 µg/mL; MIC (Staphylococcus aureus [9]): 0.25 µg/mL; MIC (Staphylococcus aureus [10]): 0.125 µg/mL; MIC (Staphylococcus aureus [11]): 8 µg/mL; MIC (Staphylococcus aureus [12]): 0.125 µg/mL; MIC (Staphylococcus aureus [13]): 0.25 µg/mL; MIC (Staphylococcus aureus [14]): 32 µg/mL; MIC (Staphylococcus aureus [15]): 32 µg/mL; MIC (Staphylococcus aureus [16]): 8 µg/mL; MIC (Staphylococcus aureus [17]): 16 µg/mL |
| CO[C@H]1/C=C/O[C@@]2(C)Oc3c(C)c(O)c4c(O)c(c(/C=N/N5CCN(C)CC5)c(O)c4c3C2=O)NC(=O)/C(C)=C\C=C\[C@H](C)[C@H](O)[C@@H](C)[C@@H](O)[C@@H](C)[C@H](OC(C)=O)[C@@H]1C [RIFAMPIN] | – | – | – | – | – | – | – | 0.06 µg/mL (≈ 0.0729 µM) | – | – | – | – | – |
| Clc1ccc(-c2nc(Nc3ccc(-c4nc5cc(Cl)ccc5[nH]4)cc3)c3ccccc3n2)cc1 | – | – | – | > 64 µg/mL | – | > 64 µg/mL | > 64 µg/mL | – | – | – | > 64 µg/mL | > 64 µg/mL | – |
| CN[C@@H]1[C@H](O[C@H]2[C@H](O[C@H]3[C@H](O)[C@@H](O)[C@H](N=C(N)N)[C@@H](O)[C@@H]3N=C(N)N)O[C@@H](C)[C@]2(O)C=O)O[C@@H](CO)[C@H](O)[C@H]1O [STREPTOMYCIN] | – | – | – | – | – | – | – | 1 µg/mL (≈ 1.72 µM) | – | – | – | – | – |
| COc1cccc(OC)c1C(=O)N[C@@H]1C(=O)N2[C@@H]1SC(C)(C)[C@@H]2C(=O)O [METHICILLIN] | > 64 µg/mL | > 64 µg/mL | > 64 µg/mL | – | – | – | – | – | – | – | – | – | MIC (Staphylococcus aureus [8]): > 64 µg/mL; MIC (Staphylococcus aureus [9]): > 64 µg/mL; MIC (Staphylococcus aureus [10]): 32 µg/mL (≈ 84.1 µM); MIC (Staphylococcus aureus [11]): > 64 µg/mL; MIC (Staphylococcus aureus [12]): 1 µg/mL (≈ 2.63 µM); MIC (Staphylococcus aureus [13]): > 64 µg/mL; MIC (Staphylococcus aureus [14]): > 64 µg/mL; MIC (Staphylococcus aureus [15]): > 64 µg/mL; MIC (Staphylococcus aureus [16]): > 64 µg/mL; MIC (Staphylococcus aureus [17]): > 64 µg/mL |
| C[C@@H](O)[C@H]1C(=O)N2C(C(=O)O)=C(S[C@@H]3CN[C@H](C(=O)N(C)C)C3)[C@H](C)[C@H]12 [MEROPENEM] | 16 µg/mL (≈ 41.7 µM) | 64 µg/mL (≈ 167 µM) | 64 µg/mL (≈ 167 µM) | – | – | – | – | – | – | – | – | – | MIC (Staphylococcus aureus [8]): 64 µg/mL (≈ 167 µM); MIC (Staphylococcus aureus [9]): 4 µg/mL (≈ 10.4 µM); MIC (Staphylococcus aureus [10]): 1 µg/mL (≈ 2.61 µM); MIC (Staphylococcus aureus [11]): 8 µg/mL (≈ 20.9 µM); MIC (Staphylococcus aureus [12]): 0.0625 µg/mL (≈ 0.163 µM); MIC (Staphylococcus aureus [13]): 32 µg/mL (≈ 83.4 µM); MIC (Staphylococcus aureus [14]): 64 µg/mL (≈ 167 µM); MIC (Staphylococcus aureus [15]): 64 µg/mL (≈ 167 µM); MIC (Staphylococcus aureus [16]): 4 µg/mL (≈ 10.4 µM); MIC (Staphylococcus aureus [17]): 64 µg/mL (≈ 167 µM) |
| O=C(Nc1ccc2nc(-c3cnc4c(Cl)cccc4c3)[nH]c2c1)c1ccc(Nc2nc(-c3ccccc3)nc3ccccc23)cc1 | – | – | – | > 64 µg/mL | > 64 µg/mL | > 64 µg/mL | > 64 µg/mL | 16 µg/mL (≈ 25.9 µM) | > 64 µg/mL | > 64 µg/mL | > 64 µg/mL | > 64 µg/mL | CC50 at 72 h [18]: > 100 µg/mL; selectivity ratio [19]: > 6.25 |
| N#Cc1ccc(/C=C/c2nc3ccccc3c(=O)n2-c2ccc(C(=O)O)c(O)c2)cc1 | – | – | – | – | – | – | 0.03 µg/mL (≈ 0.0733 µM) | 64 µg/mL (≈ 156 µM) | – | – | – | – | – |
| COc1ccc(-c2nc(Nc3ccc(-c4nc5cc([N+](=O)[O-])ccc5[nH]4)cc3)c3ccccc3n2)cc1OC | – | – | – | > 64 µg/mL | 8 µg/mL (≈ 15.4 µM) | > 64 µg/mL | > 64 µg/mL | 8 µg/mL (≈ 15.4 µM) | > 64 µg/mL | 4 µg/mL (≈ 7.71 µM) | > 64 µg/mL | > 64 µg/mL | CC50 at 72 h [18]: 100 µg/mL (≈ 193 µM); selectivity ratio [19]: 12.5 |
